Assay [1] deals with Radical scavenging activity. Nature of the assay: Antioxidant activity assessed as DPPH free radical scavenging activity at 10 uM after 30 mins […] by spectrophotometric analysis. The assay is classed as functional. In general terms: The DPPH test is a chemical assay of radical scavenging.
Assay [2] concerns the target T1, Polyunsaturated fatty acid lipoxygenase ALOX12 (Homo sapiens) (UniProt P18054).
T1 sequence (whole entry): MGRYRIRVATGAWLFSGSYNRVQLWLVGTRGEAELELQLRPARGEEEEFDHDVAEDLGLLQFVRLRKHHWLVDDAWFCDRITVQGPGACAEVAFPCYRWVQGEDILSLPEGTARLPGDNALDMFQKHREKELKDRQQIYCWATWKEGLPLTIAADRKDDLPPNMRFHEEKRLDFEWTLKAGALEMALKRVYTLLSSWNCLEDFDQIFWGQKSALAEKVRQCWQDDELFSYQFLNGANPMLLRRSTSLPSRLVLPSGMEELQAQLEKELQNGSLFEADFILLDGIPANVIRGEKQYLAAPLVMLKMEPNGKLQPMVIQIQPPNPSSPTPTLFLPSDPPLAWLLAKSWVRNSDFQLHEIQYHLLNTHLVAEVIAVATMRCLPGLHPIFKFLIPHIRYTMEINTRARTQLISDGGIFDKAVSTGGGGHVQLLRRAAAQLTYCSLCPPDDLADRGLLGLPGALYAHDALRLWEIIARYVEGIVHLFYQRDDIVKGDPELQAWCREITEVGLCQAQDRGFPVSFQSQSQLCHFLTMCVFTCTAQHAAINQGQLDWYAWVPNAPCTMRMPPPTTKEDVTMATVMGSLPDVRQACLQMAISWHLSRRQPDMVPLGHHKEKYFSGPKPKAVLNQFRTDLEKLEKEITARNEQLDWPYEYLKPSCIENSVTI
As to the kind of experiment: Inhibition of 12-LO in human neutrophils assessed as residual activity relative to control. The note with it: for residual activity: values are per cent of control.

The next assay deals with LNCaP. Nature of the assay: Cytotoxicity against human LNCAP cells assessed as cell viability after 24 hrs by MTT assay. The assay is classed as cell-based. Put shortly: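 LNCaP seeded at 10⁴ cells/well and exposed 24 h. MTT added, then 4 h at 37 °C, 5% CO2, dark. Medium removed and formazan dissolved in DMSO; absorbance at 570 nm.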
On the technique in general: Formazan colour is commonly taken as a measure of viable cells.

Another assay has as its system PBMC. As to the kind of experiment: Cytotoxicity against human PBMCs assessed as cell viability after 24 hrs by MTT assay. The assay is classed as cell-based. In short, it runs like this:
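Human PBMC (2 × 10⁵/well), 24 h exposure. MTT then 4 h at 37 °C in darkness. Formazan solubilized with 10% SDS in 20 mM HCl; absorbance 550 nm. Viability relative to untreated cells; IC50 derived.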

In assay [3] the target is T2, Polyunsaturated fatty acid 5-lipoxygenase (Homo sapiens, UniProt P09917).
T2 sequence (P09917 whole entry): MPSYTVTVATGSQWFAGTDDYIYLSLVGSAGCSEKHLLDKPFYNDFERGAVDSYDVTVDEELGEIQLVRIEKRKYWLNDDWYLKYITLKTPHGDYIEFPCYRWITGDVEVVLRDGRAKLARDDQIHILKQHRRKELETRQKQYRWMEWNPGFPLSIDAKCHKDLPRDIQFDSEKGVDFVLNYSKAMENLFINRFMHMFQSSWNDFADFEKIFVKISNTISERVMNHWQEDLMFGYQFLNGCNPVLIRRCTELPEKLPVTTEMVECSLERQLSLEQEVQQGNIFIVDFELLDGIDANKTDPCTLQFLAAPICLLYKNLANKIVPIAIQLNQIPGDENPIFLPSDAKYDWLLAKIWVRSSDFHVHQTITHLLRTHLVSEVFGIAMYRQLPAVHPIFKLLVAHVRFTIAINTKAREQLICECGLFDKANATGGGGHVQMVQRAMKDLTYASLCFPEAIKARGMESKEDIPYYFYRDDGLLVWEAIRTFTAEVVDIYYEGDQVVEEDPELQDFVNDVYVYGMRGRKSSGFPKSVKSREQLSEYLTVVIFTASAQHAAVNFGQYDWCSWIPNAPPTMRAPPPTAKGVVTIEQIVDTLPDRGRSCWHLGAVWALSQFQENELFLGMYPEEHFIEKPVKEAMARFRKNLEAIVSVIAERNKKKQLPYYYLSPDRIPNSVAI
Nature of the assay: Inhibition of human recombinant 5-LO expressed in Escherichia coli Bl21 (DE3) using arachidonic acid as substrate preincubated for 10 mins measured after 10 mins by RP-HPLC analysis. In short, it runs like this:
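5-LO expressed from pT3-5LO in E. coli BL21(DE3), semi-purified on ATP-agarose, diluted in PBS with 1 mM EDTA and 1 mM ATP. Preincubated with compound 10 min at 4 °C, then 30 s at 37 °C. Started with 2 mM CaCl2 plus 20 μM arachidonic acid; 10 min at 37 °C; ice-cold methanol stop. Three to four experiments.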

In assay [4] the target is Prostaglandin G/H synthase 1 (Homo sapiens, UniProt P23219). Nature of the assay: Inhibition of COX1-mediated PGE2 production in human platelets assessed as residual activity by measuring formation of 12-HHT from arachidonic acid preincubated at 10 uM for 5 mins measured after 5 mins by RP-HPLC analysis relative to control. In short, it runs like this:
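Washed human platelets, 10⁸/mL in PBS pH 7.4 with 1 mM CaCl2: 5 min compound preincubation at room temperature, then 1 min at 37 °C. Arachidonic acid 5 μM added; 5 min at 37 °C. 12-HHT extracted and measured by RP-HPLC.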

Assay [5] addresses T3, Prostaglandin G/H synthase 1 (Ovis aries) (UniProt P05979).
T3 sequence (whole entry): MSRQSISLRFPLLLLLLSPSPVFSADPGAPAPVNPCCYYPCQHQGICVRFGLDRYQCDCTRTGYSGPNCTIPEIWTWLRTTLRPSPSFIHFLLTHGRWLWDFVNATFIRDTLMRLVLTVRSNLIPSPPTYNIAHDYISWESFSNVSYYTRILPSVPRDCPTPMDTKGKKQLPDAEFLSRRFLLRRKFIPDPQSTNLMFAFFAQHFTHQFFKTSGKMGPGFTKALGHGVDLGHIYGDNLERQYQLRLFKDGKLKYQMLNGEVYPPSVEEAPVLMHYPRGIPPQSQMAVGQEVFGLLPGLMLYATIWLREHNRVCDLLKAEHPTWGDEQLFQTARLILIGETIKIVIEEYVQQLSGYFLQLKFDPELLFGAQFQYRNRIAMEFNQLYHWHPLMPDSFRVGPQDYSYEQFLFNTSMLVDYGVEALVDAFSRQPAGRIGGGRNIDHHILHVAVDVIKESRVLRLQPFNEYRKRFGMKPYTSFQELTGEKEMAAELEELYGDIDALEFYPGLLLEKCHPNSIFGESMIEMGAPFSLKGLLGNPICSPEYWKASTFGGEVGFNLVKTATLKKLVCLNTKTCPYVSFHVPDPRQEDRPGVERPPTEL
Nature of the assay: Inhibition of purified ovine COX-1 assessed as residual activity by measuring formation of 12-HHT from arachidonic acid preincubated at 10 uM for 5 mins before substrate addition measured after 5 mins by HPLC analysis relative to control. Put shortly: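 Purified ovine COX-1 (50 units) in 100 mM Tris pH 8 with 5 mM glutathione, 5 μM hemoglobin and 100 μM EDTA. Preincubated 5 min at 4 °C then 1 min at 37 °C. 5 μM arachidonic acid added; 12-HHT extracted after 5 min and measured by HPLC. Residual activity at 10 μM, three independent experiments.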

The source of these data is ChEMBL document CHEMBL3286393 (J Med Chem, 2014).

The structures appear in SMILES notation. pIC50: −log10 of the molar value. Activity calls are given as the source filed them. The calls are words filed in the database; no cut-off is given here.

For orientation: residual activity means the share of the control activity or signal that is left under treatment. In general, pIC50 refers to the IC50 on a negative log10 scale, so that one unit is a factor of ten.

Chain of Prostaglandin G/H synthase 1 (P23219 whole entry): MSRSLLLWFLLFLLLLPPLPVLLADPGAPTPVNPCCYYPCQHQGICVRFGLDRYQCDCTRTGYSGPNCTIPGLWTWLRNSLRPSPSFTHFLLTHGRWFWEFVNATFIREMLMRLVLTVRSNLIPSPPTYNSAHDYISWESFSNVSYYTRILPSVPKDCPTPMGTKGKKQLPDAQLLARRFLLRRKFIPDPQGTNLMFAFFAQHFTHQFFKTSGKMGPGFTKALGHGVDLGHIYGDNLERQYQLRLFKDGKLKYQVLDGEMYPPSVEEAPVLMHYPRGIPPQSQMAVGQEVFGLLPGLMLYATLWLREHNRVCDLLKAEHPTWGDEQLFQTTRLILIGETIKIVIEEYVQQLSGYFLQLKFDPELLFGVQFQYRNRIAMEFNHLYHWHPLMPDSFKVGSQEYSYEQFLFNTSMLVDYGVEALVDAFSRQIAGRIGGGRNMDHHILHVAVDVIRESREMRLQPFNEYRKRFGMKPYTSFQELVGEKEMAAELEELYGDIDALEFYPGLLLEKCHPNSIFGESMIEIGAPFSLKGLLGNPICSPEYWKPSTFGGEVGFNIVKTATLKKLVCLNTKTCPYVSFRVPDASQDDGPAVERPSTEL

Consider `COc1cc(/C=C/C(=O)/C=C/c2cc(CC=C(C)C)c(O)c(OC)c2)cc(CC=C(C)C)c1O`, for which the Activity in assay [1] was determined as 75.8%. For the same molecule, the residual activity in assay [2] was 64.7%. For the same molecule, the pIC50 is 4.36 with LNCaP, less than 4.30 with PBMC and 6.30 in assay [3]. Besides, in assay [4], the inhibition result is “inactive”.

As to `COc1cc(/C=C/c2cc(/C=C/c3ccc(O)c(OC)c3)[nH]n2)ccc1O` [CURCUMIN PYRAZOLE], the Activity in assay [1] turned out to be 59.6%. Further, the pIC50 is less than 4.30 in the assay with LNCaP, less than 4.30 in the assay with PBMC and 7.15 in assay [3]. In assay [5], the inhibition result was “inactive”.

For `COc1cc(/C=C/C(=O)CC(=O)c2ccc(O)c(OC)c2)ccc1O`, the Activity in assay [1] worked out at 80.2%. Moreover, the residual activity in assay [2] is 60.6%. Moreover, the pIC50 is less than 4.30 in the assay with LNCaP, less than 4.30 with PBMC and 5.64 in assay [3]. Moreover, the inhibition entry in assay [5] and in assay [4] was “inactive” throughout.

With `COc1cc(CCC(=O)CC(=O)CCc2ccc(O)c(OC)c2)ccc1O` [TETRAHYDROCURCUMIN], in assay [1], the Activity is 62.2%. Moreover, the residual activity in assay [2] stood at 87.4%. Besides, the pIC50 in the assay on LNCaP is less than 4.30; with PBMC, less than 4.30; in assay [3] it was 5.49. Also, the inhibition entry in assay [5] and in assay [4] was “inactive” each time.

Consider `COc1cc(/C=C/C(=O)CC(=O)/C=C/c2ccc(O)c(OC)c2)ccc1O` [CURCUMIN], for which the Activity in assay [1] was determined as 63.9%. The residual activity in assay [2] came out at 65%. Moreover, the pIC50 in the assay with LNCaP is 4.44; in the assay with PBMC it was 4.46. Also, the inhibition result in assay [5] is “inactive”.

Turning to `COc1cc(/C=C/c2cc(/C=C/c3cc(CC=C(C)C)c(O)c(OC)c3)[nH]n2)cc(CC=C(C)C)c1O`, the Activity in assay [1] came out at 57.3%. The residual activity in assay [2] came out at 68.7%. Besides, the pIC50 is less than 4.30 in the assay on LNCaP, less than 4.30 with PBMC and 7.00 in assay [3]. The inhibition entry in assay [5] and in assay [4] was “inactive” in each case.

Consider `COc1cc(/C=C/c2cc(-c3ccc(O)c(OC)c3)[nH]n2)ccc1O`, for which the Activity in assay [1] is 70.3%. The results for the pIC50 (with LNCaP; with PBMC; in assay [3]) were less than 4.30, less than 4.30 and 7.05, respectively. The inhibition entry in assay [5] and in assay [4] was “inactive” in each case.

For `COc1cc(/C=C/C(=O)CC(=O)/C=C/c2cc(CC=C(C)C)c(O)c(OC)c2)cc(CC=C(C)C)c1O`, the Activity in assay [1] was found to be 57.9%. In addition, the inhibition entry in assay [2] and in assay [4] was “inactive” each time. The negative logarithm of the IC50 (pIC50) is less than 4.30 in the assay on LNCaP, less than 4.30 in the assay with PBMC and 6.15 in assay [3].

For `COc1cc(/C=C/C(=O)/C=C/c2ccc(O)c(OC)c2)ccc1O`, the Activity in assay [1] stood at 80.7%. In addition, in assay [2], the residual activity was found to be 70.1%. Moreover, the results for the pIC50 (with LNCaP; in the assay on PBMC; in assay [3]) were 5.00, 4.46 and 6.10, respectively. For the same molecule, the inhibition result in assay [5] and in assay [4] was “inactive” in each case.
